Calls of active or inactive are those of the source. No cut-off for these calls is given here.
What was measured:
Danio rerio [1] = organism: Danio rerio; test: Antimelanogenic activity against zebrafish embryo assessed as whitening efficacy at 10 uM; type: functional, organism-based
Danio rerio [2] = organism: Danio rerio; test: Antimelanogenic activity against zebrafish embryo assessed as whitening efficacy; type: functional, organism-based
Summary of the method: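 Synchronized zebrafish embryos were treated with compound and scored for pigmentation. Controls received 0.1% DMSO or 0.2 mM PTU.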

HMV-2 cell line [3] = test: Antimelanogenic activity against human HMVII cells assessed as melanin content in cell lysate at 100 uM relative to control; type: functional
Summary of the method: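 HMV-II human melanoma cells were cultured for 5 days with test sample or DMSO. Melanin pellets were collected from cell lysates, and total melanin content was expressed relative to the DMSO control.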

HMV-2 cell line [4] = test: Antimelanogenic activity against human HMVII cells assessed as reduction in melanin content in cell lysate; type: functional, cell-based
Summary of the method: (§1)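 Human melanoma HMV-II cells were exposed to compound at 1, 10 or 20 µM. Melanin was pelleted from cell lysates, and total melanin content was expressed relative to the DMSO-treated control.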

HMV-2 cell line [5] = test: Cytotoxicity against human HMVII cells assessed as decrease in cell survival at 20 uM measured after 5 days by Cytox-reagent based relative to control; details: hmv-2, 120 h
Summary of the method: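 HMV-II cells were seeded at 7,500 cells/well and cultured 24 h, then exposed to compound for 5 days. Viability was read with CytoX reagent.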

[6] = Toxicity against human skin assessed as effect on tissue viability up to 50 uM measured after 3 hrs by MTT assay
HMV-2 cell line [7] = test: Antimelanogenic activity against human HMVII cells assessed as melanin content in cell lysate at 1 uM relative to control; type: functional; summary of the method: as §1
HMV-2 cell line [8] = test: Antimelanogenic activity against human HMVII cells assessed as melanin content in cell lysate at 10 uM relative to control; type: functional; summary of the method: as §1
[9] = Toxicity against human eye assessed as effect on tissue viability up to 50 uM measured after 30 mins by MTT assay; type: tissue-based; details: 0.5 h
Summary of the method: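 Reconstructed human ocular tissue (Neoderm-CD) was exposed to compound up to 50 µM and stained with MTT (1 mg/mL) for 30 min. Formazan was extracted with isopropanol and absorbance read at 570 nm.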

HMV-2 cell line [10] = test: Antimelanogenic activity against human HMVII cells assessed as reduction in TRP1 mRNA level at 1 to 20 uM measured after 24 hrs by RT-PCR analysis; type: functional, cell-based
Summary of the method: (§2)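 HMV-II melanoma cells were treated with compound for 24 h. MITF, TRP-1 and TRP-2 mRNA levels were then quantified by real-time RT-PCR.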

HMV-2 cell line [11] = test: Antimelanogenic activity against human HMVII cells assessed as melanin content in cell lysate at 20 uM relative to control; type: functional; summary of the method: as §1
HMV-2 cell line [12] = test: Antimelanogenic activity against human HMVII cells assessed as reduction in TRP2 mRNA level at 1 to 20 uM measured after 24 hrs by RT-PCR analysis; type: functional, cell-based; summary of the method: as §2
HMV-2 cell line [13] = test: Antimelanogenic activity against human HMVII cells assessed as change in melanin colour from black to brown; type: functional, cell-based
HMV-2 cell line [14] = test: Antimelanogenic activity against human HMVII cells assessed as reduction in tyrosinase mRNA level at 10 to 20 uM measured after 24 hrs by RT-PCR analysis; type: functional, cell-based
HMV-2 cell line [15] = test: Antimelanogenic activity against human HMVII cells assessed as reduction in MITF mRNA level at 1 to 20 uM measured after 24 hrs by RT-PCR analysis; type: functional, cell-based; summary of the method: as §2

Row | Compound | Activity (Danio rerio [1]) | further results
1 | FC(F)(F)c1ccc(Sc2nccc3ccccc23)cc1 | inactive | 
2 | Fc1ccc(Sc2ncnc3c(Br)csc23)cc1 | Active | Activity (Danio rerio [2]): Dose-dependent effect
3 | Fc1ccc(Sc2nccc3ccccc23)c(F)c1 | Active | 
4 | CCOC(=O)c1ccc(Sc2nccc3ccccc23)cc1 | Active | 
5 | Fc1ccccc1Sc1nccc2ccccc12 | Active | 
6 | Clc1ccc(Sc2nccc3ccccc23)cc1 | Active | 
7 | Fc1ccc(Sc2ncnc3[nH]cnc23)cc1 | inactive | 
8 | Fc1ccc(Sc2[nH]cnc3nccc2-3)cc1 | Active | 
9 | c1ccc2c(Sc3nc4ccccc4[nH]3)nccc2c1 | Active | 
10 | OC[C@H]1O[C@@H](Oc2ccc(O)cc2)[C@H](O)[C@@H](O)[C@@H]1O [ARBUTIN] |  | Activity (HMV-2 cell line [3]): 85.6%
11 | Fc1ccc(Sc2ncnc3cc[nH]c23)cc1 | Active | 
12 | O=c1cc(CO)occ1O [KOJIC ACID] |  | Activity (HMV-2 cell line [3]): 45.9%
13 | Fc1ccc(Nc2nccc3ccccc23)cc1 | inactive | 
14 | c1ccc(Sc2nccc3ccccc23)nc1 | Active | 
15 | Fc1ccc(Oc2nccc3ccccc23)cc1 | inactive | 
16 | Nc1ccc(Sc2nccc3ccccc23)cc1 | Active | 
17 | c1ccc2c(Sc3nc4ccccc4s3)nccc2c1 | inactive | 
18 | c1cnc(Sc2nccc3ccccc23)nc1 | Active | 
19 | Cc1ccc(Sc2nccc3ccccc23)cc1 | Active | 
20 | c1ccc2c(Sc3nccc4ccccc34)nccc2c1 | Active | 
21 | c1ccc(Sc2nccc3ccccc23)cc1 | Active | Activity (Danio rerio [2]): Dose-dependent effect
22 | Fc1ccc(Sc2nccc3ccccc23)cc1 | Active | Activity (HMV-2 cell line [4]): Dose-dependent effect; Activity (HMV-2 cell line [5]): < 10%; Activity [6]: Non-Toxic; Activity (HMV-2 cell line [7]): 67.6%; Activity (HMV-2 cell line [8]): 31.3%; Activity (Danio rerio [2]): Dose-dependent effect; Activity [9]: Non-Toxic; inhibition (HMV-2 cell line [10]): Active; Activity (HMV-2 cell line [11]): 14.6%; inhibition (HMV-2 cell line [12]): Active; Activity (HMV-2 cell line [13]): Active; inhibition (HMV-2 cell line [14]): Active; inhibition (HMV-2 cell line [15]): Active

From ChEMBL document CHEMBL4619757, “Identification of new arylsulfide derivatives as anti-melanogenic agents in a zebrafish model” (Bioorg Med Chem Lett, 2020)
